Reference: paper PMC6044994 (ACS Omega, 2018)
Converted amounts (≈) assume the structure as drawn. Read-outs that look alike come from different tables or passages of the source.

What was measured:
E. coli [1] = assay: Growth kinetic studies; assay type: cell-based, Escherichia coli; conditions: for time at which growth was observed (lag phase): sub-MIC concentration
Procedure, shortened: (§1)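 Fresh cultures grown 12 h at 37 °C, then about 2 × 10^6 cells/mL inoculated into 50 mL nutrient broth. […] Shaken at 37 °C, 160 rpm. Samples taken every 2 h from 0 to 22 h, with OD600 plotted against time.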

S. pneumoniae biofilm [2] = assay: Anti-biofilm activity by crystal violet assay; assay type: cell-based; conditions: Streptococcus pneumoniae, read-out: inhibition of biofilm formation (crystal violet)
[3] = test system: human red blood cells (hRBCs); assay: Hemolytic assay; assay type: cell-based
Procedure, shortened: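 Erythrocytes from healthy donors (EDTA) pelleted at 2000 rpm for 10 min at 20 °C and washed three times in PBS. Made to a 10% suspension, diluted 1:10, then mixed 1:1 with test compound in PBS (gradient 1000–7.8 μg/mL). Incubated 1 h at 37 °C and centrifuged; supernatant A450 used to calculate % hemolysis.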

G. mellonella larvae [4] = assay: In vivo toxicity, larval viability; design: species or system Galleria mellonella; conditions: up to 2.5 mg/mL
E. coli biofilm [5] = assay: Anti-biofilm activity by crystal violet assay; assay type: cell-based; conditions: Escherichia coli, read-out: inhibition of biofilm formation (crystal violet)
E. coli biofilm [6] = assay: Anti-biofilm activity by XTT reduction assay; assay type: cell-based; conditions: Escherichia coli, read-out: inhibition of biofilm formation (XTT)
Procedure, shortened: (§2)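 Biofilm grown in tryptic soy broth from 5 × 10^5 CFU/mL inocula with 2-fold serial dilutions of test compound (7.812–1000 μg/mL), 37 °C for 24 h, static. Nonadherent cells removed by PBS wash.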

S. pneumoniae [7] = assay: CFU count of bacterial cells post treatment; assay type: cell-based, Streptococcus pneumoniae; conditions: treated bacterial cells
[8] = test system: multidrug-resistant E. coli strains MRA11, MRC17, MRAE33; assay: Synergistic study with CIP, checkerboard method; assay type: cell-based, Escherichia coli; conditions: for MIC: Escherichia coli
HEK293 cells = assay: Cytotoxicity by MTT assay; assay type: cell-based, human; conditions: HEK293, up to 100 μg/mL concentration
[9] = Cytotoxicity by MTT assay; assay type: cell-based, human; conditions: human, HEK293 cells
G. mellonella larvae [10] = assay: In vivo toxicity, hemocyte density of larvae; design: species or system Galleria mellonella; conditions: 2.5 mg/mL, 24 h
Procedure, shortened: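 Three larvae injected with 20 μL of test compound at 1.25 or 2.5 mg/mL and kept 24 h at 30 °C in the dark. Hemolymph collected from the anterior end and diluted 1 in 10 in cold PBS with 0.37% 2-mercaptoethanol. Hemocytes counted on a hemocytometer and density back-calculated.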

S. pneumoniae biofilm [11] = assay: Anti-biofilm activity by XTT reduction assay; assay type: cell-based; conditions: Streptococcus pneumoniae, read-out: inhibition of biofilm formation (XTT)
Procedure, shortened: as §2

E. coli (ATCC 25922) = assay: In vitro antibacterial activity, broth dilution; assay type: cell-based; conditions: Escherichia coli, ATCC25922
S. pneumoniae [12] = assay: Growth kinetic studies; assay type: cell-based, Streptococcus pneumoniae; conditions: for time at which growth was observed: S. pneumoniae
Procedure, shortened: as §1

[13] = test system: multidrug-resistant E. coli strains; assay type: cell-based, Escherichia coli; conditions: for inhibition at 1024 µg/mL: Escherichia coli
E. coli cells = assay: TEM analysis of cell morphology; assay type: cell-based, Escherichia coli; conditions: MIC concn, 1 h
Procedure, shortened: (§3)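 Cells standardized to A600 ≈ 0.1 and exposed 1 h to test compound: E. coli at 62.5 or 125 μg/mL, S. pneumoniae at 125 μg/mL. Washed in PBS, fixed overnight in 2.5% glutaraldehyde (phosphate/MgCl2 buffer, pH 6.5). Postfixed 2 h in 2% OsO4, stained en bloc with 1% uranyl acetate, ethanol-dehydrated, Epon-embedded (60 °C, 48 h). Ultrathin sections imaged by TEM.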

S. pneumoniae cells = assay: TEM analysis of cell morphology; assay type: cell-based, Streptococcus pneumoniae; conditions: MIC concn, 1 h
Procedure, shortened: as §3

S. pneumoniae (MTCC 655) = assay: In vitro antibacterial activity, broth dilution; assay type: cell-based; conditions: Streptococcus pneumoniae, MTCC655
E. coli [14] = assay: CFU count of bacterial cells post treatment; assay type: cell-based, Escherichia coli; conditions: treated bacterial cells
[15] = E. coli MRA11, in combination with CIP
[16] = E. coli MRA11, test compound in combination with CIP
[17] = E. coli MRAE33, in combination with CIP
[18] = E. coli MRAE33, test compound in combination with CIP
[19] = E. coli MRC17, in combination with CIP
[20] = E. coli MRC17, test compound in combination with CIP
[21] = read-out: MIC alone, E. coli MRA11
[22] = read-out: MIC alone, E. coli MRAE33
[23] = read-out: MIC alone, E. coli MRC17
[24] = read-out: % inhibition of growth, E. coli MRA11, at 1024 μg/mL (MIC)
[25] = read-out: % inhibition of growth, E. coli MRAE33, at 1024 μg/mL (MIC)
[26] = read-out: % inhibition of growth, E. coli MRC17, at 1024 μg/mL (MIC)

Row | Compound | time at which growth was observed (lag phase) (E. coli [1]; E. coli) | inhibition at 250 µg/mL (S. pneumoniae biofilm [2]) [%] | cell lysis ([3]; 200 μg/mL) [%] | cell lysis ([3]; 600 μg/mL) [%] | viability of the larvae (G. mellonella larvae [4]) | CFUs S. pneumoniae (S. pneumoniae [7]) | FICI [8, 15] | mode of interaction [8, 15] | MIC in combination [8, 16] [µg/mL] | FICI [8, 17] | mode of interaction [8, 17] | MIC in combination [8, 18] [µg/mL] | FICI [8, 19] | mode of interaction [8, 19] | MIC in combination [8, 20] [µg/mL] | MIC [8, 21] [µg/mL] | MIC [8, 22] [µg/mL] | MIC [8, 23] [µg/mL] | cytotoxicity (HEK293 cells) | CFUs E. coli (E. coli [14]) | other results
1 | Cc1ccc(C(C)C)cc1OCc1cn(-c2ccc(C(=O)O)cc2)nn1 [Compound 5e, 4-(4-((5-Isopropyl-2-methylphenoxy)methyl)-1H-1,2,3-triazol-1-yl)benzoic Acid] | approximately 6 h | 93.4 | 9 | 22 | not affected | 7.8 × 10^3 | 0.03 | synergistic (Synergy and antagonism were defined by FICI ≤ 0.5 and >4, respectively) | 16 | 1.02 | indifferent (indifferent was defined by 1 < FICI ≤ 4) | 16 | 0.03 | synergistic (Synergy and antagonism were defined by FICI ≤ 0.5 and >4, respectively) | 16 | 1020 | 1020 | 1020 | did not show significant cytotoxicity | 2.5 × 10^4 | growth of E. coli (E. coli [1]; MIC and 2MIC concentrations, up to 22 h of incubation): no significant growth; inhibition at 125 µg/mL (E. coli biofilm [5]): 94.3%; inhibition at 125 µg/mL (E. coli biofilm [6]): 95.2%; viability at 48 h, 50 μg/mL [9]: > 75%; viability at 48 h, 200 μg/mL [9]: > 50%; hemocyte density of the larvae (G. mellonella larvae [10]): not significantly affected; inhibition at 250 µg/mL (S. pneumoniae biofilm [11]): 92.3%; MIC (E. coli (ATCC 25922)): 62.5 µg/mL (≈ 178 µM); growth of S. pneumoniae (S. pneumoniae [12]; sub-MIC concentration (62.5 μg/mL)): effectively inhibited the growth; inhibition at 1024 µg/mL [13, 24]: > 95%; inhibition at 1024 µg/mL [13, 25]: 86%; inhibition at 1024 µg/mL [13, 26]: 79%; effect on cell morphology (TEM) (E. coli cells): significantly damaged the cell wall; effect on cell morphology (TEM) (S. pneumoniae cells): significantly damaged the cell wall; MIC (S. pneumoniae (MTCC 655)): 125 µg/mL (≈ 356 µM)
2 | O=C(O)c1cn(C2CC2)c2cc(N3CCNCC3)c(F)cc2c1=O [CIP, Ciprofloxacin, reference compound] | – | – | 0.8 | – | – | 5.0 × 10^3 | – | – | – | – | – | – | – | – | – | 128 | 2 | 128 | – | 2.0 × 10^4 | MIC in combination ([8]; E. coli MRA11, CIP in combination with 5e): 2 µg/mL; MIC in combination ([8]; E. coli MRA11, CIP in combination with 5u): 16 µg/mL; MIC in combination ([8]; E. coli MRAE33, CIP in combination with 5e): 2 µg/mL; MIC in combination ([8]; E. coli MRAE33, CIP in combination with 5u): 2 µg/mL; MIC in combination ([8]; E. coli MRC17, CIP in combination with 5e): 2 µg/mL; MIC in combination ([8]; E. coli MRC17, CIP in combination with 5u): 64 µg/mL; % inhibition of growth ([13]; multidrug-resistant E. coli strains, at a concentration lower than those of the compounds): ~100%
3 | O=C(O)c1ccc(-n2cc(COC3=CC(=O)c4ccccc4C3=O)nn2)cc1 [Compound 5u, 4-(4-((1,4-Dioxo-1,4-dihydronaphthalen-2-yloxy)methyl)-1H-1,2,3-triazol-1-yl)benzoic Acid] | 6 h | 98.3 | 9 | 12 | not affected | 6.0 × 10^3 | 0.62 | partially synergistic (Partially synergistic was denoted by 0.5 > FICI < 1) | 512 | 1.02 | indifferent (indifferent was defined by 1 < FICI ≤ 4) | 16 | 1.50 | indifferent (indifferent was defined by 1 < FICI ≤ 4) | 1024 | 1020 | 1020 | 1020 | did not show significant cytotoxicity | 2.7 × 10^4 | time at which growth was observed (E. coli [1]; E. coli, MIC concentration): 9 h; inhibition at 250 µg/mL (E. coli biofilm [5]): 77.3%; inhibition at 250 µg/mL (E. coli biofilm [6]): 92.3%; viability at 48 h, 50 μg/mL [9]: > 75%; viability at 48 h, 200 μg/mL [9]: > 50%; hemocyte density of the larvae (G. mellonella larvae [10]): not significantly affected; inhibition at 250 µg/mL (S. pneumoniae biofilm [11]): 100%; MIC (E. coli (ATCC 25922)): 125 µg/mL (≈ 333 µM); time at which growth was observed (S. pneumoniae [12]; MIC concentration): 9 h; time at which growth was observed (S. pneumoniae [12]; sub-MIC concentration): 8 h; inhibition at 1024 µg/mL [13, 24]: > 90%; inhibition at 1024 µg/mL [13, 25]: ~100%; inhibition at 1024 µg/mL [13, 26]: ~100%; effect on cell morphology (TEM) (E. coli cells): significantly damaged the cell wall; effect on cell morphology (TEM) (S. pneumoniae cells): significantly damaged the cell wall; MIC (S. pneumoniae (MTCC 655)): 125 µg/mL (≈ 333 µM)
